# Data from ChEMBL document CHEMBL1129059, “Antitumor properties of some 2-[(dimethylamino)methyl]phenylgold(III) complexes” (J Med Chem, 1996).
# Assays:
# SK-OV-3 [1] = test: Compound was tested for in vitro growth inhibition of primary panel tumor cell lines SK-OV-3; format: functional, cell-based, Homo sapiens
# Method in brief: (§1)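 Primary-panel lines kept in L15, RPMI 1640 plus pyruvate, or MEM, each with 10% FBS. Cells were seeded at 5×10^4–10^5 cells/mL, preincubated 24 h, then exposed 4 h to 0–200 μg/mL from a 2 mg/mL stock in 10% DMA/PBS. After washout and 72 h further growth, cells were read by SRB. IC50 was the concentration giving 50% survival versus untreated controls.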
# HX62 cell line = test: Compound was tested for in vitro growth inhibition of Ovarian carcinoma cell line panel HX62; format: functional, cell-based, Homo sapiens
# Method in brief: (§2)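 Ovarian lines grown as monolayers in DMEM with 10% FBS, insulin, hydrocortisone and L-glutamine under 6% CO2. Cells were seeded at 3–5 × 10³/well and left to attach overnight. Compounds were freshly dissolved in DMA or water and applied for 96 h in quadruplicate wells. Growth was measured by SRB and reported as IC50.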
# SW 1116 = test: Compound was tested for in vitro growth inhibition of primary panel tumor cell line SW1116; format: functional, cell-based, Homo sapiens; method in brief: as §1
# CH1 [2] = test: Compound was tested for in vitro growth inhibition of Ovarian carcinoma cell line panel CH1; format: functional, cell-based; method in brief: as §2
# A2780 [3] = test: Compound was tested for in vitro growth inhibition of Ovarian carcinoma cell line panel A2780; format: functional, cell-based, Homo sapiens; method in brief: as §2
# SK-OV-3 [4] = test: Compound was tested for in vitro growth inhibition of Ovarian carcinoma cell line panel SK-OV-3; format: functional, cell-based, Homo sapiens; method in brief: as §2
# A2780 [5] = test: Compound was tested for in vitro growth inhibition of Ovarian carcinoma cell line panel A2780-R; format: functional, cell-based, Homo sapiens; method in brief: as §2
# [6] = Solubility at 25 degrees Celsius in water; format: physicochemical; details: buffer
# Method in brief: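 5–10 mg sample was tumbled in 5.0 mL water at 25 °C for 24 h and filtered. The solution was diluted as needed and gold was quantified with 1 ppm indium as internal standard.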
# [7] = Solubility at 25 degrees Celsius in 1-Octanol; format: physicochemical
# Method in brief: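 A sample was tumbled in 1-octanol at 25 °C for 24 h and filtered. An aliquot was evaporated and the residue taken up in dilute aqua regia. Gold content was determined as for the aqueous samples, with indium as internal standard.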
# HT-29 = test: Compound was tested for in vitro growth inhibition of primary panel tumor cell line HT-29/219; format: functional, cell-based, Homo sapiens; method in brief: as §1
# CH1 [8] = test: Compound was tested for in vitro growth inhibition of Ovarian carcinoma cell line panel CH1-R; format: functional, cell-based; method in brief: as §2
# ZR-75-1 [9] = test: Compound was tested for in vitro growth inhibition of primary panel tumor cell line ZR-75-1; format: functional, cell-based, Homo sapiens; method in brief: as §1
# SW-620 [10] = test: Compound was tested for in vitro growth inhibition of primary panel tumor cell line SW620; format: functional, cell-based, Homo sapiens; method in brief: as §1
# HT-1376 = test: Compound was tested for in vitro growth inhibition of primary panel tumor cell line HT1376; format: functional, cell-based, Homo sapiens; method in brief: as §1
# SK-OV-3 [11] = test: Compound was tested for in vitro growth inhibition of primary panel tumor cell line SK-OV-3; format: functional, cell-based, Homo sapiens; method in brief: as §1
# ZR-75-1 [12] = test: Compound was tested for in vitro growth inhibition of primary panel tumor cell linZR-75-1; format: functional, cell-based, Homo sapiens; method in brief: as §1
# SW-620 [13] = test: Compound was tested for in vitro growth inhibition of primary panel tumor cell lines SW620; format: functional, cell-based, Homo sapiens; method in brief: as §1
# [14] = Range is evaluated. (Highest IC50/Lowest IC50); format: functional
# [15] = Range is evaluated.; format: functional
# SK-OV-3 [16] = test: Compound was tested for in vitro growth inhibition of Ovarian carcinoma cell line panelSK-OV-3; format: functional, cell-based, Homo sapiens; method in brief: as §2
# Mus musculus [17] = test: Compound was evaluated for antitumor activity (RTV) in HT1376 carcinoma Xenograft, at a dosage 4.5 mg/kg on day 28; format: functional, organism-based; parameters: dose 4.5 mg/kg
# Method in brief: (§3)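 HT1376 tumor fragments implanted subcutaneously in nude mice flanks; mice with established palpable tumors randomized into groups of 6 (controls 10). Compounds given intraperitoneally as suspensions in 0.5% carboxymethylcellulose in 0.9% saline, on days 0, 7, 14 and 21. Tumor dimensions on days 0, 7, 14, 21, 28. RTV = 100(mean tumor volume at assessment)/(mean start volume).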
# Mus musculus [18] = test: Compound was evaluated for antitumor activity (RTV) in HT1376 carcinoma Xenograft, at a dosage 4.5 mg/kg on day 21; format: functional, organism-based; parameters: dose 4.5 mg/kg; method in brief: as §3
# Mus musculus [19] = test: Compound was evaluated for antitumor activity (T/C) in HT1376 carcinoma Xenograft, at a dosage 4.5 mg/kg on day 21; format: functional, organism-based; parameters: dose 4.5 mg/kg
# Method in brief: (§4)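 Nude mice carrying subcutaneous flank HT1376 fragments; treatment began once tumors were established and palpable, randomized into groups of 6 treated and 10 control mice. Dosing was ip as a suspension in 0.5% carboxymethylcellulose in 0.9% saline on days 0, 7, 14 and 21, at the MTD and two 2-fold dilutions. Tumors were measured on days 0-28. RTV = 100(mean volume at assessment)/(mean start volume); T/C = treated RTV/control RTV.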
# Mus musculus [20] = test: Compound was evaluated for antitumor activity (T/C) in HT1376 carcinoma Xenograft, at a dosage 4.5 mg/kg on day 7; format: functional, organism-based; parameters: dose 4.5 mg/kg; method in brief: as §4
# Mus musculus [21] = test: Compound was evaluated for antitumor activity (T/C) in HT1376 carcinoma Xenograft, at a dosage 4.5 mg/kg on day 28; format: functional, organism-based; parameters: dose 4.5 mg/kg; method in brief: as §4
# Mus musculus [22] = test: Compound was evaluated for antitumor activity (T/C) in HT1376 carcinoma Xenograft, at a dosage 4.5 mg/kg on day 13; format: functional, organism-based; parameters: dose 4.5 mg/kg; method in brief: as §4
# Mus musculus [23] = test: Compound was evaluated for antitumor activity (RTV) in HT1376 carcinoma Xenograft, at a dosage 4.5 mg/kg on day 7; format: functional, organism-based; parameters: dose 4.5 mg/kg; method in brief: as §3
# Mus musculus [24] = test: Compound was evaluated for antitumor activity (RTV) in HT1376 carcinoma Xenograft, at a dosage 4.5 mg/kgon day 13; format: functional, organism-based; parameters: dose 4.5 mg/kg
IC50 (SK-OV-3 [1]),IC50 (A2780 [3]),IC50 (SK-OV-3 [4]),IC50 (A2780 [5]),Solubility [6],Solubility [7],IC50 (HT-29),IC50 (HT-1376),IC50 (SW-620 [13]),Substance,IC50 (HX62 cell line),IC50 (SW 1116),IC50 (CH1 [2]),IC50 (CH1 [8]),IC50 (ZR-75-1 [9]),other results
10 µM,3.7 µM,42 µM,35 µM,430 µM,170 µM,19 µM,10 µM,,"Oxalato[2-(dimethylamino)methyl]phenyl-C,N]gold-(III) Hemihydrate [listing 1 of 2 here]",30 µM,215 µM,11 µM,13 µM,41 µM,IC50 (SW-620 [10]): 205 µM
,1.2 µM,5.2 µM,10 µM,,,17 µM,23 µM,167 µM,CISPLATIN [listing 1 of 2 here],18 µM,163 µM,0.12 µM,0.56 µM,,IC50 (SK-OV-3 [11]): 23 µM; IC50 (ZR-75-1 [12]): 27 µM

# The next lines start with the substance.
Substance,IC50 (SK-OV-3 [1]),IC50 (A2780 [3]),IC50 (SK-OV-3 [4]),IC50 (A2780 [5]),Solubility [6],Solubility [7],IC50 (HT-29),IC50 (HT-1376),IC50 (SW-620 [13]),IC50 (HX62 cell line),IC50 (SW 1116),IC50 (CH1 [2]),IC50 (CH1 [8]),IC50 (ZR-75-1 [9]),other results
"Oxalato[2-(dimethylamino)methyl]phenyl-C,N]gold-(III) Hemihydrate [listing 2 of 2 here]",,,,,,,,,,,,,,,Range [14]: 21.5; Range [15]: 11.4
"Dichloro[2-(dimethylamino)methyl]phenyl-C,N]gold-(III)",45 µM,8.2 µM,,47 µM,250 µM,920 µM,55 µM,30 µM,124 µM,57 µM,119 µM,13 µM,22 µM,27 µM,IC50 (SK-OV-3 [16]): 109 µM
CISPLATIN [listing 2 of 2 here],,,,,,,,,,,,,,,RTV (Mus musculus [17]): 1050; RTV (Mus musculus [18]): 544; T/C (Mus musculus [19]): 0.61; T/C (Mus musculus [20]): 0.88; T/C (Mus musculus [21]): 0.73; T/C (Mus musculus [22]): 0.72; RTV (Mus musculus [23]): 245; RTV (Mus musculus [24]): 364
